Laboratory results: ChEMBL document CHEMBL1125275, “2-[(arylmethyl) amino]-2-methyl-1,3-propanediol DNA intercalators. An examination of the effects of aromatic ring variation on antitumor activity and DNA binding” (J Med Chem, 1991)
Calls of active or inactive are those of the source. The rule behind the calls is not given here.

What was measured:
Mus musculus [1] = species on record: Mus musculus; experiment: Number of animals survived after 60 days; 0/6; assay type: functional
P388 [2] = experiment: Antitumor activity in murine lymphocytic leukemia P388 cells; assay type: functional, Mus musculus
Method in brief: (§1)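 Preliminary in vivo antitumor screen in mice bearing murine lymphocytic leukemia P388. The read-out is percent increase in life span (% ILS). Highest nontoxic doses used in the assay are reported in parentheses.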

P388 [3] = experiment: Lethal dose in murine lymphocytic leukemia P388 cells; assay type: functional, Mus musculus
Mus musculus [4] = species on record: Mus musculus; experiment: Number of animals survived after 30 days; 2/6; assay type: functional
Mus musculus [5] = species on record: Mus musculus; experiment: Percent increase in life span (% ILS) was tested at optimal dose.; assay type: functional
Method in brief: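 In vivo murine P388 lymphocytic leukemia screen; antitumor effect read as percent increase in life span (% ILS).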

Mus musculus [6] = species on record: Mus musculus; experiment: Number of animals survived after 30 days of treatment; 0/6.; assay type: functional
Mus musculus [7] = species on record: Mus musculus; experiment: Percent increase in life span (% ILS) was tested at optimal dose; I indicates inactive; assay type: functional, organism-based; method in brief: as §1
P388 [8] = experiment: The compound tested for the highest non-toxic dose in murine lymphocytic leukemia P388.; assay type: functional, Mus musculus
Method in brief: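 In vivo murine P388 lymphocytic leukemia screen; the value reported is the highest nontoxic dose used in the assay.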

P388 [9] = experiment: The compound tested for the lethal dose in murine lymphocytic leukemia P388.; assay type: ADME; details: mouse
Mus musculus [10] = species on record: Mus musculus; experiment: Number of animals survived after 30 days; 1/6; assay type: functional
Mus musculus [11] = species on record: Mus musculus; experiment: Number of animals survived after 30 days; 3/6; assay type: functional
Mus musculus [12] = species on record: Mus musculus; experiment: Number of animals survived after 30 days; 6/8; assay type: functional
Mus musculus [13] = species on record: Mus musculus; experiment: Number of animals survived after 60 days; 3/6; assay type: functional
Mus musculus [14] = species on record: Mus musculus; experiment: Number of animals survived after 30 days; 4/6; assay type: functional
Mus musculus [15] = species on record: Mus musculus; experiment: Number of animals survived after 30 days; assay type: functional

SMILES	Optimal dose (P388 [2]) [mg/kg]	LD20 (P388 [3]) [mg/kg]	ILS (Mus musculus [5]) [%]	No. of animals survived (Mus musculus [6])	ILS (Mus musculus [7])	Highest non-toxic dose (P388 [8]) [mg/kg]	further results
CC(CO)(CO)NCc1c2ccccc2cc2c1ccc1ccccc12	180	220	180	–	–	–	No. of animals survived (Mus musculus [1]): 0; No. of animals survived (Mus musculus [4]): 2
CC(CO)(CO)NCc1cccc2c1ccc1ccccc12.Cl	230	225	65	0	–	–	–
CC(CO)(CO)NCc1cccc2ccccc12.Cl	180	–	–	–	inactive	180	–
CC(CO)(CO)NCc1cc2c3c(cccc3c1)-c1ccccc1-2.Cl	160	–	105	0	–	–	LD20 (P388 [9]): 160 mg/kg
CC(CO)(CO)NCc1ccc2cc3ccccc3cc2c1.Cl	250	–	–	–	inactive	250	–
CC(CO)(CO)NCc1cc2ccccc2c2ccccc12.Cl	150	125	60	0	–	–	–
CC(CO)(CO)NCc1ccc(-c2ccccc2)cc1.Cl	283	–	–	–	inactive	283	–
CC(CO)(CO)NCc1ccc(-c2ccccc2)c2ccccc12.Cl	175	–	–	–	inactive	175	–
CC(CO)(CO)NCc1ccc2cccc3c2c1-c1ccccc1-3.Cl	140	–	100	0	–	–	LD20 (P388 [9]): 140 mg/kg
CC(CO)(CO)NCc1cccc2ccc3ccccc3c12.Cl	269	–	–	–	inactive	269	–
CC(CO)(CO)NCc1ccc2c3cccc4cccc(c5cccc1c52)c43.Cl	350	425	100	0	–	–	–
CC(CO)(CO)NCc1ccc2c3ccccc3c3ccccc3c2c1.Cl	85	85	100	0	–	–	–
CC(CO)(CO)NCc1cccc2c1-c1cccc3cccc-2c13.Cl	100	–	142	0	–	–	LD20 (P388 [9]): 123 mg/kg
CC(CO)(CO)NCc1ccc2c(ccc3cc4ccccc4cc32)c1	200	200	20	0	–	–	–
CC(CO)(CO)NCc1ccc2c(c1)Cc1ccccc1-2.Cl	225	–	–	–	inactive	225	–
CC(CO)(CO)NCc1cccc2cc3ccccc3cc12.Cl	120	110	125	0	–	–	–
CC(CO)(CO)NCc1ccc2c(ccc3c4ccccc4ccc23)c1	450	450	–	–	inactive	–	–
CC(CO)(CO)NCc1cc2cccc3ccc4cccc1c4c32.Cl	40	40	45	0	–	–	–
CC(CO)(CO)NCc1c2ccccc2c2ccc3cccc4ccc1c2c43	100	123	100	0	–	–	–
CC(CO)(CO)NCc1c2ccccc2cc2ccccc12.Cl	150	150	30	0	–	–	–

SMILES	Optimal dose (P388 [2]) [mg/kg]	LD20 (P388 [3]) [mg/kg]	ILS (Mus musculus [5]) [%]	No. of animals survived (Mus musculus [6])	ILS (Mus musculus [7])	Highest non-toxic dose (P388 [8]) [mg/kg]	further results
CC(CO)(CO)NCc1c2ccccc2cc2cc3ccccc3cc12	60	60	165	–	–	–	No. of animals survived (Mus musculus [1]): 0; No. of animals survived (Mus musculus [4]): 2
CC(CO)(CO)NCc1cccc2ccc3c4ccccc4ccc3c12	225	225	120	–	–	–	No. of animals survived (Mus musculus [1]): 0; No. of animals survived (Mus musculus [10]): 1
CC(CO)(CO)NCc1ccc2ccccc2c1.Cl	240	–	–	–	inactive	240	–
CCCCCCCCCCCCNC(C)(CO)CO.Cl	75	–	–	–	inactive	75	–
CC(CO)(CO)NCc1c2c(cc3ccccc13)Cc1ccccc1-2	250	–	210	–	–	250	No. of animals survived (Mus musculus [1]): 0; No. of animals survived (Mus musculus [11]): 3
CC(CO)(CO)NCc1ccc2ccc3cccc4ccc1c2c34.Cl	260	275	120	0	–	–	–
CC(CO)(CO)NCc1cc2c3c(ccc4c3c1CCC4)CCC2.Cl	151	–	–	–	inactive	151	–
CC(CO)(CO)NCc1ccccc1.Cl	350	–	–	–	inactive	350	–
CC(CO)(CO)NCc1cc2c3ccccc3ccc2c2ccccc12 [CRISNATOL]	120	120	215	–	–	–	No. of animals survived (Mus musculus [12]): 6; No. of animals survived (Mus musculus [13]): 3
CC(CO)(CO)NCc1ccc2c(c1)-c1cccc3cccc-2c13.Cl	150	–	–	–	inactive	166	–
CC(CO)(CO)NCc1ccc2ccc3c4ccccc4ccc3c2c1	110	110	20	0	–	–	–
CC(CO)(CO)NCc1c2c3c(cccc3c3ccccc13)CC2	60	70	200	–	–	–	No. of animals survived (Mus musculus [1]): 0; No. of animals survived (Mus musculus [11]): 3
CC(CO)(CO)NCc1ccc2c(ccc3ccccc32)c1.Cl	200	175	33	0	–	–	–
CC(CO)(CO)NCc1c2c3c(cccc3c3ccccc13)C=C2	110	125	225	–	–	–	No. of animals survived (Mus musculus [1]): 0; No. of animals survived (Mus musculus [14]): 4
CC(CO)(CO)NCc1cc2ccc3ccccc3c2c2ccccc12	7.5	15	42	0	–	–	–
CC(CO)(CO)NCc1cccc2c3ccccc3c3ccccc3c12.Cl	155	165	25	0	–	–	–
CC(CO)(CO)NCc1ccc2ccc3ccccc3c2c1.Cl	225	250	20	0	–	–	–
CC(CO)(CO)NCc1ccc2c3c1ccc1cccc(c13)C2	270	300	45	0	–	–	–
CC(CO)(CO)NCc1ccc2c3c(cccc13)-c1ccccc1-2.Cl	105	–	190	–	–	–	No. of animals survived (Mus musculus [13]): 3; No. of animals survived (Mus musculus [15]): 5; LD20 (P388 [9]): 110 mg/kg
